According to ChEMBL document CHEMBL6127151, “Cyclic Peptide C5aR1 Antagonist Design Using Solution Conformational Analysis Derived from Residual Dipolar Couplings” (ACS Med Chem Lett, 2024):

Key:
[1] = Passive permeability across apical to basolateral side in dog RRCK cells incubated for 30 mins; type: ADME, cell-based, Canis lupus familiaris, MDCKII-LE; conditions: MDCK, read-out: permeability
Method in brief: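 Passive absorptive permeability was measured from the apical to the basolateral side in RRCK cells after a 30 min preincubation. Values are reported as the mean, in 10–6 cm/s.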

[2] = target: T1, C5a anaphylatoxin chemotactic receptor 1 (Homo sapiens) (UniProt P21730); experiment: Binding affinity to C5aR1 receptor (unknown origin) assessed as binding constant; conditions: time 10.0 min
T1 sequence (whole entry): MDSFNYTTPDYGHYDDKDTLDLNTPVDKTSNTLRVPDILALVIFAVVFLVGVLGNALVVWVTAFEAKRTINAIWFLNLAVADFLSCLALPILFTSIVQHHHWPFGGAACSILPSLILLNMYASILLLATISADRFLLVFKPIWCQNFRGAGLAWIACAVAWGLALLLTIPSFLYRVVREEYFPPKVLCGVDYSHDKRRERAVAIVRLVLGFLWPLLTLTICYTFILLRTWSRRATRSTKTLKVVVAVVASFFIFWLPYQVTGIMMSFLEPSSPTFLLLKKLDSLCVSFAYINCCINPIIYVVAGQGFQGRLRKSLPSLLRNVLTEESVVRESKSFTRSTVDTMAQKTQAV

SMILES | Papp A→B at 0.5 h [1] [×10⁻⁶ cm/s] | Kb ([2]; filed as antagonist) [nM] | Kb [2] [nM]
CCN1CC[C@H](NC(=O)c2ccnn2-c2ccccc2)C(=O)N[C@@H]([C@@H](C)O)C(=O)N[C@@H](CC(C)C)C(=O)N[C@@H](Cc2ccc(F)cc2)C(=O)N[C@@H](Cc2ccccc2)CC1=O | 0.4 | 54 | 
C[C@@H](Cc1ccccc1)C(=O)N[C@H]1CCN(C)C(=O)C[C@H](Cc2ccccc2)NC(=O)[C@H](Cc2ccc(F)cc2)NC(=O)[C@@H](CC2CCCCC2)NC(=O)[C@@H]2CCCN2C1=O | 5 | 5.52 | 
C[C@@H](Cc1ccccc1)C(=O)N[C@H]1CCCN(C)C(=O)[C@H](Cc2ccccc2)NC(=O)[C@H](Cc2ccc(F)cc2)NC(=O)[C@@H](CC2CCCCC2)NC(=O)[C@@H]2CCCN2C1=O | 2.6 | 36.3 | 
C[C@@H](Cc1ccccc1)C(=O)N[C@H]1CCCN(C)C(=O)[C@H](Cc2ccccc2)NC(=O)[C@H](Cc2ccc(F)cc2)NC(=O)[C@@H](CC2CCCCC2)NC(=O)[C@@H]2CCN2C1=O | 11.1 | 57.5 | 
CCCC[C@@H]1NC(=O)[C@H](Cc2ccc(F)cc2)N(C)C(=O)[C@@H](CC2CCCCC2)NC(=O)[C@@H]2CCCN2C(=O)[C@@H](NC(=O)[C@@H](C)Cc2ccccc2)CCCN(C)C1=O | 2.6 |  | > 10000
CCCC[C@@H]1NC(=O)[C@H](Cc2ccc(F)cc2)NC(=O)[C@@H](CC2CCCCC2)N(C)C(=O)[C@@H]2CCCN2C(=O)[C@@H](NC(=O)[C@@H](C)Cc2ccccc2)CCCN(C)C1=O | 4.4 |  | > 10000
C[C@@H](Cc1ccccc1)C(=O)N[C@H]1CCCN(C)C(=O)[C@H](Cc2ccccc2)NC(=O)[C@H](Cc2ccc(F)cc2)NC(=O)[C@@H](CC2CCCCC2)NC(=O)[C@H]([C@@H](C)O)NC1=O | 5.5 | 38.9 | 
C[C@@H](Cc1ccccc1)C(=O)N[C@@H]1C(=O)N2CCC[C@H]2C(=O)N[C@H](CC2CCCCC2)C(=O)N[C@@H](Cc2ccc(F)cc2)C(=O)N[C@@H](Cc2ccccc2)C(=O)N2CCC1CC2 | 6.5 | 82.8 | 
CCCC[C@H]1C(=O)N(C)CCC[C@H](NC(=O)[C@@H](C)Cc2ccccc2)C(=O)N2CCC[C@H]2C(=O)N[C@H](CC2CCCCC2)C(=O)N[C@@H](Cc2ccc(F)cc2)C(=O)N1C | 4.2 |  | > 9500
C[C@@H](Cc1ccccc1)C(=O)N[C@H]1CCN(C)C(=O)C[C@H](Cc2ccccc2)NC(=O)[C@H](Cc2ccc(F)cc2)N(C)C(=O)[C@@H](CC2CCCCC2)NC(=O)[C@@H]2CCCN2C1=O | 2.1 | 127 | 
C[C@@H](Cc1ccccc1)C(=O)N[C@H]1CC[C@H]2CCCN2C(=O)[C@H](Cc2ccccc2)NC(=O)[C@H](Cc2ccc(F)cc2)NC(=O)[C@@H](CC2CCCCC2)NC(=O)[C@@H]2CCCN2C1=O | 3.4 | 46.5 | 
